Results from PubChem BioAssay AID623952 (Vanderbilt High Throughput Screening Facility, 2012).

Each compound was assayed against G protein-activated inward rectifier potassium channel 2 (Homo sapiens) + G protein-activated inward rectifier potassium channel 1 (Homo sapiens) (UniProt P48051+P48549) (assay: GIRK1/2 activators in cells lacking mGlu8, dose response, minus mGlu8, HEK-293 hGIRK1/2, thallium flux (AID 623952)). Details: HEK-293 hGIRK1/2, thallium flux FluoZin-2 fluorescence;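 active = compounds whose GIRK thallium flux rose with dose, so a potency curve could be fitted; inactive = the rest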.
In short: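 Assay system: HEK-293 cells with stable human GIRK1/2 channel expression; Incubation: dye loading ~60 min room temperature, compound 4 min pre-stimulus; Read-out basis: Vehicle-corrected F/F0 slope, four-parameter logistic fit; Technique: FluoZin-2 fluorescence thallium flux; Reagent: thallium stimulus plus EC20 glutamate.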

Sequence of G protein-activated inward rectifier potassium channel 2 (Homo sapiens) + G protein-activated inward rectifier potassium channel 1 (Homo sapiens) (P48051 whole entry, looked up): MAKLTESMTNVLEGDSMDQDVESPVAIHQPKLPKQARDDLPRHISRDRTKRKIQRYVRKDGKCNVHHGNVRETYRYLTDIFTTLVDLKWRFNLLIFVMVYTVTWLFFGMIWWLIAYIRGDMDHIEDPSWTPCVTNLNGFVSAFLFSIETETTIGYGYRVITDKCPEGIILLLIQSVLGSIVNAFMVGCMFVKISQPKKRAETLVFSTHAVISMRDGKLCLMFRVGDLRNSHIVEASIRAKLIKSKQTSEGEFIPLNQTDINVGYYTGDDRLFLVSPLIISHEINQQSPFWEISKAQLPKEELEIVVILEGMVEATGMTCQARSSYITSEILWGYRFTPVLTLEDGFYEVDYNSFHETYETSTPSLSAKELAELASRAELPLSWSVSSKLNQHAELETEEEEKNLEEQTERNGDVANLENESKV
Sequence of G protein-activated inward rectifier potassium channel 2 (Homo sapiens) + G protein-activated inward rectifier potassium channel 1 (Homo sapiens) (P48549 whole entry, looked up): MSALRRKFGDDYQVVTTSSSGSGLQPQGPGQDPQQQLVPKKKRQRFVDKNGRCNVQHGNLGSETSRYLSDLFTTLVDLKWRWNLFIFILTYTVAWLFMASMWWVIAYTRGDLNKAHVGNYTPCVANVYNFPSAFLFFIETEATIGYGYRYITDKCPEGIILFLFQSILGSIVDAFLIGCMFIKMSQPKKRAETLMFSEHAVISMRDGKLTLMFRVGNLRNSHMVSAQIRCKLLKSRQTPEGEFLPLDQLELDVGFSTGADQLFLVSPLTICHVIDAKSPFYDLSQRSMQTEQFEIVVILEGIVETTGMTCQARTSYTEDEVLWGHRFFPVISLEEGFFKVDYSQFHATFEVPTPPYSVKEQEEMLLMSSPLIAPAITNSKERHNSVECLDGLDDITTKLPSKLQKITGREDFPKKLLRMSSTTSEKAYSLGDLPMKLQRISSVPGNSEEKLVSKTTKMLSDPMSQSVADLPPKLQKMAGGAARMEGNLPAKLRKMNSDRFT

EC50, active:
Cc1ccc(NC(=O)Cc2ccccc2Cl)cc1S(=O)(=O)N(C)C 799 nM, Cc1cc(NC(=O)Nc2ccccc2)n(-c2ccccc2)n1 1690 nM, Cc1ccc(-c2nnn(CC(=O)NC3CC4CCC3C4)n2)cc1 (centres undefined) 700 nM, CCOc1ccccc1Nc1nnc(Cc2ccccc2Cl)c(=O)[nH]1 250 nM
